Bioassay records (PubChem BioAssay)
A selection: hits, their analogues and other compounds. The true share with any hit is near 2.6%.
NadD block – inhibitors of Staphylococcus aureus NadD; purified NadD enzyme, colorimetric absorbance read-out; inhibition, % at 20 µM; actives 0.78% (n = 360,000); in the data active means inhibition above about 26%
ABHD5 PLIN5 PPI – inhibitors of human ABHD5-perilipin-5 interaction; Q00G26+Q8WTS1; Split G. princeps luciferase complementation, luminescence, 4 h; inhibition, % at 4 µM; actives 0.78% (n = 360,000); AID 602281;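 active means inhibition above the mean inhibition across every tested compound plus 3 SD, cut at about 22% in these data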;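 further: 0% = DMSO only wells and the 100% control is not disclosed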
Target sequence (Q00G26 whole entry, looked up): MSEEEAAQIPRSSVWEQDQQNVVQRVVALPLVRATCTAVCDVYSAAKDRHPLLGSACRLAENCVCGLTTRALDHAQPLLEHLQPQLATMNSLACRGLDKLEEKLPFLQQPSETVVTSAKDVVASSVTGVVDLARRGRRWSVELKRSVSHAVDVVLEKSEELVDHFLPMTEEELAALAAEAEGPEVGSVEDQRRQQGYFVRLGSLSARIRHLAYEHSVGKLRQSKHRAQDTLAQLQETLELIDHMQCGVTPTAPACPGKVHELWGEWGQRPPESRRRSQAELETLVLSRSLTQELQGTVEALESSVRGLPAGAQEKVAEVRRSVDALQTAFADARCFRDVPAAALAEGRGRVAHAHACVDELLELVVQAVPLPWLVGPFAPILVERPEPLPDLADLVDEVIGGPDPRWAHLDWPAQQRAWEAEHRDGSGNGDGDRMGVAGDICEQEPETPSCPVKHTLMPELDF
Target sequence (Q8WTS1 whole entry, looked up): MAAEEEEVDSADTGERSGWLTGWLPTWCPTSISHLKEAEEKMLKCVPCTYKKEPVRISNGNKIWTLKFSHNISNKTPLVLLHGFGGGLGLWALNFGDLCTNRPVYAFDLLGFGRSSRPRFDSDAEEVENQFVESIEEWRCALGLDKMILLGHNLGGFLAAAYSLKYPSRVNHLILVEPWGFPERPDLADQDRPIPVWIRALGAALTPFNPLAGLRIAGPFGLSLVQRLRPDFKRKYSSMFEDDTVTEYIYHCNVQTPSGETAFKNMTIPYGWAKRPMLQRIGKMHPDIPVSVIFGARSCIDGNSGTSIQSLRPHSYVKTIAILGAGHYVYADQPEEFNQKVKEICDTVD
rCAG binder – binds r(CAG) RNA repeats. r(CAG) RNA repeat, TO-PRO-1 dye displacement fluorescence. inhibition, % at 3 µM. actives 1.3% (n = 370,000). AID 651821;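 active means inhibition above the plate cutoff, the mean of all test compounds on that plate plus 3 SD, cut at about 35% in these data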;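 further: 0% = DMSO alone and 100% = 100 µM mitoxantrone as full dye displacement; higher means more dye released from RNA so lower well fluorescence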
HCV core dimer – HCV core protein dimerization inhibition. TR-FRET GST/Flag-core106 dimerization, 1536-well. inhibition, % at 5 µM. actives 0.33% (n = 300,000). AID 1899;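 active means inhibition above the mean of all tested compounds plus 3 SD, set per screening campaign, cut at about 45% in these data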
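Assay system: GST-tagged and Flag-tagged HCV core protein residues 1-106 / Times: compound-protein-antibody incubation 4 h at 22.5 °C / Signal: time-resolved FRET, ex 340 nm, em 617 and 671 nm / Evaluation: % inhibition based on acceptor/donor emission ratio / Benchmarks: wells lacking GST-core106 and wells with excess unlabelled core106 / Repeats: singlicate, one well per compound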
rCAG binder conf – r(CAG) RNA repeat binding, confirmation; TO-PRO-1 dye displacement fluorescence; actives 70% (n = 4,300); inhibition, % at 3 µM; shares compounds with rCAG binder;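 active means inhibition above a per-plate cutoff, the mean inhibition of sample wells plus 3 SD, cut at about 35% in these data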;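 further: loss of TO-PRO-1 fluorescence as compound displaces dye from 1x1 AA loop RNA; 0% = DMSO only wells and 100% = 100 µM mitoxantrone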
DNA CAG counter – disrupts DNA CAG TO-PRO-1 complex, flagging rCAG hits. shares compounds with rCAG binder. d(CAG) DNA oligo TO-PRO-1 dye displacement, fluorescence. inhibition, % at 3 µM. actives 94% (n = 4,300);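 active means inhibition above its plate's cutoff, the mean test-well inhibition plus 3 SD, cut at about 4.8% in these data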;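 further: 0% = DNA dye mix with DMSO and 100% = 100 µM mitoxantrone; hits displace the dye from DNA and so lower well fluorescence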
DNA CAG DR – counter-screen for rCAG binders: inhibitors of DNA CAG TO-PRO-1 complex | shares compounds with rCAG binder | DNA CAG/GTC duplex TO-PRO-1 dye displacement fluorescence | IC50, µM | actives 20% (n = 250); in the data active means IC50 below about 10 µM
* = called active by the depositor; i = inactive; . = not tested or not shown.

SMILES	NadD block	ABHD5 PLIN5 PPI	rCAG binder	HCV core dimer	rCAG binder conf	DNA CAG counter	others
Cc1ccc2c(CC(=O)Nc3ccc4nc(N5CCOCC5)sc4c3)coc2c1	-5	1	10	.	.	.
COc1cc(/C=C2/C(=N)N3N=C(C(C)C)SC3=NC2=O)ccc1OS(=O)(=O)c1ccccc1	5	-4	34	2	.	.
COc1ccc(/C=N\NC(=O)c2cc(O)c(O)c(O)c2)cc1CN1CCN(c2ccc(F)cc2)CC1	41*	22*	41*	1	45*	20*
O=C(CSc1nc(-c2ccc(Cl)cc2)[nH]c(=O)n1)Nc1cccc(Cl)c1	12	-10	57*	7	66*	30*
CCOC(=O)CC[C@@]1(C(=O)OCC)C[C@@H](CC(=O)NCCCOC)C(=O)N2CCCC=C21	.	.	2	.	.	.
COc1ccc(NC(=S)NC(=O)/C=C/c2ccco2)cc1	-2	2	6	6	.	.
O=S(=O)(Nc1ccc(N=Nc2ccccc2)cc1)c1ccccc1	-8	-4	31	5	.	.
Cc1ccc([C@H]2C(C(=O)O)=C[C@@H](CC3CCCC3)N2S(=O)(=O)c2ccc(C)cc2)cc1	6	-10	68*	.	73*	27*	DNA CAG DR=i
CC1CCc2c(sc(NC(=O)COC(=O)C3CCCO3)c2C#N)C1 (configuration not stated)	-4	1	0	1	.	.
COCCOC(=O)c1c(C)nc(SCC(=O)Nc2ccc(OC)cc2)c(C#N)c1-c1ccco1	-5	6	2	3	.	.
COc1ccc(S(=O)(=O)NC(=O)C2(C)CCN2C(=O)C2(c3ccc(Cl)cc3)CCC2)cc1 (configuration not stated)	-1	-3	46*	.	35*	6.4*
COC(=O)c1ccc(N2C(c3cc(OC)cc(OC)c3)=Cc3ccc(OC)cc3C2CC(=O)c2ccco2)cc1 (configuration not stated)	22	2	11	.	.	.
CN=c1scc(-c2cccs2)n1/N=C/c1ccc(O)c(O)c1O	20	-13	61*	7	54*	25*
COc1ccc(/C=N/NS(=O)(=O)c2ccccc2)cc1OC	-7	-4	0	-1	.	.
CCc1nnc(NC(=S)Nc2ccccc2)s1	-3	-6	11	-9	.	.
CCCCCCCCCCCC(=O)NC(Cc1ccc(OC)c([N+](=O)[O-])c1)C(=O)O (configuration not stated)	-3	-6	44*	10	43*	9.2*
Cc1oc(-c2ccccc2)cc1C(=O)NC(Cc1c[nH]c2ccccc12)C(=O)O (configuration not stated)	1	11	40*	3	52*	18*
O=C(Nc1cc(S(=O)(=O)Nc2ccccc2Cl)ccc1O)c1ccc(F)cc1F	0	-10	25	.	.	.
COc1ccc(Br)cc1C1CC(=O)N2CN(Cc3ccccc3)CSC2=C1C#N (configuration not stated)	12	-2	38*	0	30	13*
CCOc1cccc(NC(=O)CSc2nncn2N)c1	-4	-16	3	-2	.	.
CC1(C(=O)NS(=O)(=O)c2ccc(F)cc2F)CCN1C(=O)CC(c1ccccc1)c1ccccc1 (configuration not stated)	-2	2	38*	.	33	5.8*
CCCCS(=O)(=O)N1CCCc2nc(CC)c(CC)cc21	.	.	-1	.	.	.
COc1ccccc1/C=C1\C(=O)Nc2ccccc21	-4	19	0	.	.	.
CCn1c(SCC(=O)Nc2ccc3c(c2)OCO3)nnc1C1CC1	-3	-1	1	8	.	.
Cc1ccc(NC2=C(Cl)C(=O)OC2NC(=O)c2ccccc2)cc1 (configuration not stated)	2	-6	-3	-4	.	.
SMILES	NadD block	ABHD5 PLIN5 PPI	rCAG binder	HCV core dimer	rCAG binder conf	DNA CAG counter	others
Cc1ccc(S(=O)(=O)N2[C@@H](c3ccc4c(c3)OCO4)C(C(=O)O)=C[C@H]2CC2CCCC2)cc1	4	6	67*	.	61*	25*
Cc1oc(-c2ccccc2)cc1C(=O)Nc1cccc(/C=C/C(=O)O)c1	1	2	47*	.	39*	9.0*
O=C(CCN1C(=O)S/C(=C/c2ccccc2)C1=O)Nc1ccc(C(=O)O)c(O)c1	-3	1	63*	8	41*	15*
Cc1ccc(S(=O)(=O)Nc2ccccc2NS(=O)(=O)c2ccc(C)cc2)cc1	7	1	71*	.	56*	20*
CC(C)C1=CC2C3C(C(C(C)C)=CC(=O)[C@@]3(C)O)C1C(=O)C2(C)O (some centres not stated)	.	.	1	.	.	.
COc1cccc(NC(=O)Nc2nnc(Cc3ccccc3)s2)c1	-1	-4	41*	-2	22	15*
CN1CCCCC(NC(=O)c2ccccc2)C1=O (configuration not stated)	.	.	2	.	.	.
COc1ccc(N2C(=O)c3n[nH]c(C)c3C2c2ccc(F)cc2)cc1 (configuration not stated)	.	.	-2	.	.	.
O=C(NN=Cc1ccc(F)cc1)c1ccccc1NS(=O)(=O)c1cccs1	4	8	26	.	.	.
O=S1(=O)C[C@@H](N2CCC[C@@H]2CO)[C@H](COCc2ccccc2)N1	1	7	5	.	.	.
COc1ccc(N=C2NC(=O)/C(=C\C=C\c3ccco3)S2)cc1	36*	22*	44*	.	33	17*
COc1ccc(-c2cc(NC(=O)Cc3c(C)[nH]c4ccccc34)ccc2Nc2cccnc2)cc1F	.	.	14	.	.	.
NS(=O)(=O)c1ccc(CCNc2nn3c(-c4cccc(OC(F)(F)F)c4)cnc3s2)cc1	27	-12	7	.	.	.
Cc1ccc(C)c(S(=O)(=O)Nc2ccccc2C(=O)Nc2cc(C)on2)c1	-1	7	77*	12	77*	32*	DNA CAG DR=i
Cc1ccc(S(=O)(=O)/N=C2/NC(=O)/C(=C/c3ccc(Br)o3)S2)cc1	9	8	93*	11	83*	54*
O=C(CSc1nnc(-c2ccccc2)n1-c1ccc(Cl)cc1)c1ccc(F)cc1	.	.	1	.	.	.
Cc1cc(NS(=O)(=O)c2ccc(NC(=O)COc3ccccc3C(C)(C)C)cc2)no1	13	-10	72*	20	58*	25*
O=C(NCc1ccco1)c1nn2c(C(F)(F)F)cc(-c3cccs3)nc2c1Cl	4	3	-1	9	.	.
O=C(CSc1nnc(CCCOc2ccc(Cl)cc2Cl)o1)Nc1ccc(C(=O)O)cc1	-4	6	42*	2	28	5.0*
CCCCNC(=O)NS(=O)(=O)c1ccc(NC(=O)CSc2ncnc3scc(-c4ccc(C)cc4)c23)cc1	.	.	77*	.	70*	32*	DNA CAG DR=i
CS(=O)(=O)c1nc(-c2cccs2)cc(C(F)(F)F)n1	.	.	.	5	.	.
COc1cc(NC(=O)CCc2nnc3ccc(NCc4ccco4)nn23)cc(OC)c1	4	3	6	2	.	.
Cc1cnc(C(=O)Nc2c(-c3ccccc3)[nH][nH]c2=O)cn1	.	-38	2	.	.	.
